According to ChEMBL document CHEMBL1147807, “Identification of 2-acylaminothiophene-3-carboxamides as potent inhibitors of FLT3” (Bioorg Med Chem Lett, 2006):

Tests used:
[1] = molecular target: Tyrosine-protein kinase ABL1 (Homo sapiens) (UniProt P00519); assay: Inhibition of human Abl kinase at 3 uM in presence of 10 uM ATP
In short: (§1)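 Selectivity panel run at a single compound concentration of 3 µM with 10 µM ATP. Read-out is % inhibition of each kinase. Values are averages of duplicate experiments.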

[2] = molecular target: T1, Serine/threonine-protein kinase D1 (Homo sapiens) (UniProt Q15139); assay: Inhibition of human PKC mu at 3 uM in presence of 10 uM ATP; in short: as §1
T1 sequence (whole entry): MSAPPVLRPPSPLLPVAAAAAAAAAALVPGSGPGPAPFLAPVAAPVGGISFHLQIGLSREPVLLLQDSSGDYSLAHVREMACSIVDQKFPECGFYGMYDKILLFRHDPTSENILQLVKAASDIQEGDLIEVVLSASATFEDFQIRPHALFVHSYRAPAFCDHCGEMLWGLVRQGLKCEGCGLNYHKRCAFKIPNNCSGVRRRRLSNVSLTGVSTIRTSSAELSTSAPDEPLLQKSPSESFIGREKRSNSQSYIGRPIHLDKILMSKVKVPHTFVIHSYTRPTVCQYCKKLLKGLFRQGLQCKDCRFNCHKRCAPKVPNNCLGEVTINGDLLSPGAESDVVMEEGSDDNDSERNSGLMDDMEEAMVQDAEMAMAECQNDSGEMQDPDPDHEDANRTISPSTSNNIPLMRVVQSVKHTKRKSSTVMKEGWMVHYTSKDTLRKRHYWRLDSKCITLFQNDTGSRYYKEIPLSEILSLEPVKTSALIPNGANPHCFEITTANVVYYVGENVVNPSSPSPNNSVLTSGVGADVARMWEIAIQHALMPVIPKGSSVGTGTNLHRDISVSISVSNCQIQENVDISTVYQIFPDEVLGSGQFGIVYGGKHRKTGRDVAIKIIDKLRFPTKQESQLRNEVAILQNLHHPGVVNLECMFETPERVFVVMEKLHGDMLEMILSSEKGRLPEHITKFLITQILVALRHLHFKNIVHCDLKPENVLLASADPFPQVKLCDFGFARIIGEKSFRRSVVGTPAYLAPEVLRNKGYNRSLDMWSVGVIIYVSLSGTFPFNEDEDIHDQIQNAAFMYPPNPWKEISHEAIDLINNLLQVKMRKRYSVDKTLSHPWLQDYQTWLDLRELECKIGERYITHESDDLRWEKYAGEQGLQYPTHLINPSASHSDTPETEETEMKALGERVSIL

[3] = molecular target: T2, Serine/threonine-protein kinase D2 (Homo sapiens) (UniProt Q9BZL6); assay: Inhibition of human PKD2 at 3 uM in presence of 10 uM ATP; in short: as §1
T2 sequence (whole entry): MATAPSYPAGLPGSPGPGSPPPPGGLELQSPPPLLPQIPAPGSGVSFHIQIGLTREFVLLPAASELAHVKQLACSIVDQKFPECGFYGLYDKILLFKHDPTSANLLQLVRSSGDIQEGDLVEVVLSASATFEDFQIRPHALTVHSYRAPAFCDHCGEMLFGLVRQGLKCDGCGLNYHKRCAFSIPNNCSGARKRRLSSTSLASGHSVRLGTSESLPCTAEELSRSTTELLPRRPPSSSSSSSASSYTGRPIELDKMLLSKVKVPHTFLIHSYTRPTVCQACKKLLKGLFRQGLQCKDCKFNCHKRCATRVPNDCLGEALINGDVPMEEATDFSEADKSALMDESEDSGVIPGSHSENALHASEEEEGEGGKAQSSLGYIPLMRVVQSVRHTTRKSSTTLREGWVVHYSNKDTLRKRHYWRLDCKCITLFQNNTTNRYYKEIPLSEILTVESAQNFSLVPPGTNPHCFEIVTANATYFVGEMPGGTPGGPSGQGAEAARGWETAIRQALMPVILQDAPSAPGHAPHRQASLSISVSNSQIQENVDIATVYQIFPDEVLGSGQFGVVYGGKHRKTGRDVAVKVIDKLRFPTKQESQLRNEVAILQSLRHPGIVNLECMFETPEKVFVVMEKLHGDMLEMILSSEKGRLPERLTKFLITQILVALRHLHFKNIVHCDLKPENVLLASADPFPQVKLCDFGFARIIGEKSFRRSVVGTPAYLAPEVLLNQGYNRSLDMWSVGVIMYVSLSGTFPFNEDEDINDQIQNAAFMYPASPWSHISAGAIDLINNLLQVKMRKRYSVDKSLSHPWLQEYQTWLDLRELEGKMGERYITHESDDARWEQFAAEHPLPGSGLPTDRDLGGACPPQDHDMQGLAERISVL

[4] = molecular target: Tyrosine-protein kinase receptor UFO (Homo sapiens) (UniProt P30530); assay: Inhibition of human Axl kinase at 3 uM in presence of 10 uM ATP; in short: as §1
[5] = molecular target: Mitogen-activated protein kinase 10 (Homo sapiens) (UniProt P53779); assay: Inhibition of human JNK3 at 3 uM in presence of 10 uM ATP; in short: as §1
MV4-11 = assay: Antiproliferative activity against human MV4-11 cells
[6] = molecular target: Tyrosine-protein kinase BTK (Homo sapiens) (UniProt Q06187); assay: Inhibition of human BTK kinase at 3 uM in presence of 10 uM ATP; in short: as §1
[7] = molecular target: Ribosomal protein S6 kinase alpha-1 (Homo sapiens) (UniProt Q15418); assay: Inhibition of human Rsk1 at 3 uM in presence of 10 uM ATP; in short: as §1
[8] = molecular target: Tyrosine-protein kinase ABL2 (Homo sapiens) (UniProt P42684); assay: Inhibition of human Arg kinase at 3 uM in presence of 10 uM ATP; in short: as §1
Chain of Tyrosine-protein kinase ABL2 (Homo sapiens) (P42684 whole entry): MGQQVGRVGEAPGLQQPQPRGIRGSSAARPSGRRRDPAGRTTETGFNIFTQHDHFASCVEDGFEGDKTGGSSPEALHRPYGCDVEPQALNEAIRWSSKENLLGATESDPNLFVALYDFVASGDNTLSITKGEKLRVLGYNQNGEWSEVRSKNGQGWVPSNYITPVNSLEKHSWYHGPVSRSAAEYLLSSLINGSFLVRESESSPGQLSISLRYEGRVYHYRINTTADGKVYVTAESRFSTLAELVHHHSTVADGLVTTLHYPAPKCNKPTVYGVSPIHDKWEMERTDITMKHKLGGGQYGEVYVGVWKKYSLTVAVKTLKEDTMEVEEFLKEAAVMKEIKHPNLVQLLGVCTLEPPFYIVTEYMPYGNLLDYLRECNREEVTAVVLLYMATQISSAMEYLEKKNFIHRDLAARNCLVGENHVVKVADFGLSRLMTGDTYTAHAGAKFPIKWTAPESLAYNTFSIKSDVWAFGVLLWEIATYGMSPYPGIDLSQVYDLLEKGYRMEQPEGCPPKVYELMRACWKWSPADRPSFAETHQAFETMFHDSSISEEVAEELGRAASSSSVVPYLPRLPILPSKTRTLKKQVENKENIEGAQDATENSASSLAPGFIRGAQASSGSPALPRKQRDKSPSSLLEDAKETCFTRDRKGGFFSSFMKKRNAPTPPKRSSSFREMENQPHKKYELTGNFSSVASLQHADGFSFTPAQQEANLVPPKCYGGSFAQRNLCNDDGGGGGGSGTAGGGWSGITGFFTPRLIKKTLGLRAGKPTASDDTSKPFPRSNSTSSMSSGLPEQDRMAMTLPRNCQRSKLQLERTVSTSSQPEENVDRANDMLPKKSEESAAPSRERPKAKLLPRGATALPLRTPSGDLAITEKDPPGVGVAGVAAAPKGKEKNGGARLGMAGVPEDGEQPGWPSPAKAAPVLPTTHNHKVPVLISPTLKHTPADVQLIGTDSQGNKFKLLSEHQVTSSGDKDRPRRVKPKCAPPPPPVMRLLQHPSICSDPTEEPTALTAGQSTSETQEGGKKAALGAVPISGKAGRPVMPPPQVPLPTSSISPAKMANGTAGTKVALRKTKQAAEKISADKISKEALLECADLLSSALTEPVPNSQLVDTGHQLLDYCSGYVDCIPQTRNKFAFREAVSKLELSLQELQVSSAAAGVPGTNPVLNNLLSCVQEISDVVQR

Chain of Mitogen-activated protein kinase 10 (Homo sapiens) (P53779 whole entry): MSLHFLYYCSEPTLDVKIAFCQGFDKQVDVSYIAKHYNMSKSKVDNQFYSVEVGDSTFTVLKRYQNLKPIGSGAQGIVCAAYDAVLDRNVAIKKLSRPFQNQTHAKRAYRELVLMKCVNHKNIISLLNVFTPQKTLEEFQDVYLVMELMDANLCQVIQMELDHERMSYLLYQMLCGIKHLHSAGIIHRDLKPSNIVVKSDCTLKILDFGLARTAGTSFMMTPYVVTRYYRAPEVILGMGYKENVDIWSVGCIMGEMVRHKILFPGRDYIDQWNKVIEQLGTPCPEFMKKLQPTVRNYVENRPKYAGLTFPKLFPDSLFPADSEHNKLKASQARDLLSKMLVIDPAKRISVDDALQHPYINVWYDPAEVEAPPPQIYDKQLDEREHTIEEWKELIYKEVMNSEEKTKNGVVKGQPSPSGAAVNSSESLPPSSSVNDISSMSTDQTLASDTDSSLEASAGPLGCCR
Chain of Tyrosine-protein kinase BTK (Homo sapiens) (Q06187 whole entry): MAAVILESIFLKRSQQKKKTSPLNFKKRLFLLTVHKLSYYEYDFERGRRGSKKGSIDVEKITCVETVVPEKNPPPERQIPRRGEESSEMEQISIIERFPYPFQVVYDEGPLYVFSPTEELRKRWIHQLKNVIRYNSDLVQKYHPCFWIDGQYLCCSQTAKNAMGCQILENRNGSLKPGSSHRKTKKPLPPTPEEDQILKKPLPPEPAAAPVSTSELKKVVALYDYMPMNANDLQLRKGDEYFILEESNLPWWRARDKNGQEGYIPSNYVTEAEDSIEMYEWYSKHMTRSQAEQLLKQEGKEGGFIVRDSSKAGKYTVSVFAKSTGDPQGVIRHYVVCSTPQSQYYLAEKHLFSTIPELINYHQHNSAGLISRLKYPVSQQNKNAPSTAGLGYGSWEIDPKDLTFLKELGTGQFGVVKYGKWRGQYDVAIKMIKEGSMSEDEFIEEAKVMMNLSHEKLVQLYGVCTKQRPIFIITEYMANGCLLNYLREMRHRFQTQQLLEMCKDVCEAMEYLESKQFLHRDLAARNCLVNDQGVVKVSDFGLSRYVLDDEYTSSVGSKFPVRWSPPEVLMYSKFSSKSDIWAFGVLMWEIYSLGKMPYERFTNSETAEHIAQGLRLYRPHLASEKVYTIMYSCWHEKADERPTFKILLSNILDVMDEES
Chain of Tyrosine-protein kinase receptor UFO (Homo sapiens) (P30530 whole entry): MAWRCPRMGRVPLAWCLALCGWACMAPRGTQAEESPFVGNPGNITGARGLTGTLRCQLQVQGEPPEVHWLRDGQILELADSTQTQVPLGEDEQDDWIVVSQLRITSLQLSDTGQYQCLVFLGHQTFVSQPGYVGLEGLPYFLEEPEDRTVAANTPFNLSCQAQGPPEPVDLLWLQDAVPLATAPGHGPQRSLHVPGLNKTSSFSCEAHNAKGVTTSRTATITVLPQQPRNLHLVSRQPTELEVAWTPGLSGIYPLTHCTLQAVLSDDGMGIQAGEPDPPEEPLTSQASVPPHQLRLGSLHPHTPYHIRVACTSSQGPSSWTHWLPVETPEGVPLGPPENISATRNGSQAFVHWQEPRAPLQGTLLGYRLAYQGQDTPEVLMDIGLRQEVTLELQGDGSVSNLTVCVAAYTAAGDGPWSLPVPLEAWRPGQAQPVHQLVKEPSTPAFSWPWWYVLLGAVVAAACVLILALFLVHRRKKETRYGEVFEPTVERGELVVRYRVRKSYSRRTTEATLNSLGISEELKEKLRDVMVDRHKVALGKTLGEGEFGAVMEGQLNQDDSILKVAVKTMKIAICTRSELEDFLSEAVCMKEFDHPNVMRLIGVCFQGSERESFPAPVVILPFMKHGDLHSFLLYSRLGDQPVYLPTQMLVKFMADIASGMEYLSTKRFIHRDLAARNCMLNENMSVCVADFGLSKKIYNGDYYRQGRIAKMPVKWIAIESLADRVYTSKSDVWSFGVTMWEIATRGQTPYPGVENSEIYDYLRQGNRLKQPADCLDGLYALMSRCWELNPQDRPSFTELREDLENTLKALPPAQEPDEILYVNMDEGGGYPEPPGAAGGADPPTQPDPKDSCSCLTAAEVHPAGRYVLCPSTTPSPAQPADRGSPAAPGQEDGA
Chain of Tyrosine-protein kinase ABL1 (Homo sapiens) (P00519 whole entry): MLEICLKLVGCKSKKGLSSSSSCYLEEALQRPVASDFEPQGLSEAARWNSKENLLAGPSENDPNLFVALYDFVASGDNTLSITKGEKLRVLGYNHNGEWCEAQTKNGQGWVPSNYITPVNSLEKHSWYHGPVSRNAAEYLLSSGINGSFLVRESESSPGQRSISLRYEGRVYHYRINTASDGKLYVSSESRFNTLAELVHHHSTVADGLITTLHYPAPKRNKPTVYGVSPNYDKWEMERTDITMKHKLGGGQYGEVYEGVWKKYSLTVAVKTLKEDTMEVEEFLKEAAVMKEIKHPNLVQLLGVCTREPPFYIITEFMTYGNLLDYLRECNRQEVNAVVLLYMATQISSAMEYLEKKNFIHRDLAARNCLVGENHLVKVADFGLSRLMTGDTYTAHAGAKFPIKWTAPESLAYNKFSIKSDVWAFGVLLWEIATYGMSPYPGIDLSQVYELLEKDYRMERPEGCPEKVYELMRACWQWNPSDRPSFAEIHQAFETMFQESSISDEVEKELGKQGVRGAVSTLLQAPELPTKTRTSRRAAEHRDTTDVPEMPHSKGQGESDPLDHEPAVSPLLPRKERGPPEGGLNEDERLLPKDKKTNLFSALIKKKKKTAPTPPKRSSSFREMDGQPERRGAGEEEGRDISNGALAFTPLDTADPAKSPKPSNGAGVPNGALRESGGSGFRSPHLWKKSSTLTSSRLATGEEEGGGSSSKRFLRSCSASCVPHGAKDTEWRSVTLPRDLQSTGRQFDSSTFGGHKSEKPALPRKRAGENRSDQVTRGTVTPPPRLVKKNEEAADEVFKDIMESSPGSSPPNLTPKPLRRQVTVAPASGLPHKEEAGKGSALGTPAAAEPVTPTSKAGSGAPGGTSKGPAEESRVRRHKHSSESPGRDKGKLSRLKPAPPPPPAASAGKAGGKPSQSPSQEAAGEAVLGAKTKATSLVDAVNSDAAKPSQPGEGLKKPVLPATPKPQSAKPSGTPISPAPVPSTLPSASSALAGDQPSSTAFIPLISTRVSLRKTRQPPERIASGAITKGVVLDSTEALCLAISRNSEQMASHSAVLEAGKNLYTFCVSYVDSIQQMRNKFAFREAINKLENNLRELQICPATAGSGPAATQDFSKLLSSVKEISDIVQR
Chain of Ribosomal protein S6 kinase alpha-1 (Homo sapiens) (Q15418 whole entry): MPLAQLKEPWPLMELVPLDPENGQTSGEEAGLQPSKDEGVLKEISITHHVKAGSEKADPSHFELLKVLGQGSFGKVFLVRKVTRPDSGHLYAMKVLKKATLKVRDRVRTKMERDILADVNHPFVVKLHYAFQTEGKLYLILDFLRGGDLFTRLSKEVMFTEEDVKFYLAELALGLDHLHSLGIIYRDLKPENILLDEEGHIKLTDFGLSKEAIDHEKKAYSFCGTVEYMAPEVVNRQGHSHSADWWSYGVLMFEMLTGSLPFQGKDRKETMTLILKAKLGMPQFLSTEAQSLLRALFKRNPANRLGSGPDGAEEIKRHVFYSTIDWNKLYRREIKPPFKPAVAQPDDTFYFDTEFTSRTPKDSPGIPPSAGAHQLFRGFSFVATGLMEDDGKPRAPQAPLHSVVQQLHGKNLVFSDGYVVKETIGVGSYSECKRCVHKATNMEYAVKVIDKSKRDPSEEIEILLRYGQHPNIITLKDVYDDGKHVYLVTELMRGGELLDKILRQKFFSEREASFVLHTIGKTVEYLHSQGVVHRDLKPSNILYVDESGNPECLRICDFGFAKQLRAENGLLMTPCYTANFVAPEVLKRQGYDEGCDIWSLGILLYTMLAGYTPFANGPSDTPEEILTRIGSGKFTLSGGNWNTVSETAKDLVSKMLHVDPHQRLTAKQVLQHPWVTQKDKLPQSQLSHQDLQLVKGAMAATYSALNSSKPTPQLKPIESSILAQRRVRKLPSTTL

inhibition [1]: 21%
inhibition [2]: 3%
inhibition [3]: -7%
inhibition [4]: -10%
inhibition [5]: -6%
IC50 (MV4-11): 340 nM
inhibition [6]: 14%
inhibition [7]: 3%
inhibition [8]: 49%
Structure (SMILES): COc1ccc(C(=O)Nc2sc3c(c2C(N)=O)CCCC3)cc1OC
